Laboratory results published in ChEMBL document CHEMBL4665803, “Discovery of Covalent Inhibitors Targeting the Transcriptional Enhanced Associate Domain Central Pocket” (J Med Chem, 2020).
Active and inactive are the calls of the source. No cut-off for these calls is given here.

Key:
[1] = target: T1, Transcriptional enhancer factor TEF-3 (Homo sapiens, UniProt Q15561); experiment: Inhibition of CPM binding to N-terminal His6-tagged human TEAD4 (217 to 434 residues) expressed in Escherichia coli BL21-CodonPlus (DE3)-RIPL cells preincubated for 10 mins followed by CPM addition and measured after 1 hr by fluorescence assay; details: for inhibition: time 70.0 min
T1 sequence (Q15561 whole entry, the tested form may be a part): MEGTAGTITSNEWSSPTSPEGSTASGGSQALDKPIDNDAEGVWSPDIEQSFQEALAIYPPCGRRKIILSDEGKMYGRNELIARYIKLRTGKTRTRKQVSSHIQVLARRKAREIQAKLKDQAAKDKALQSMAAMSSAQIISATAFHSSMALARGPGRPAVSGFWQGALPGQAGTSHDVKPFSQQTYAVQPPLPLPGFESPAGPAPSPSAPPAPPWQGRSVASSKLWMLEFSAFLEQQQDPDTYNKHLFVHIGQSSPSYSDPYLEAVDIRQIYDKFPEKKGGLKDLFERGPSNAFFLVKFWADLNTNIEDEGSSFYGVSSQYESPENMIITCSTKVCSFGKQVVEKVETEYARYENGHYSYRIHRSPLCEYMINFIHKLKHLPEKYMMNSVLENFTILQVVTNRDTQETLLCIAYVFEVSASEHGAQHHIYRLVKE

[2] = target: T1, Transcriptional enhancer factor TEF-3; experiment: Inhibition of CPM binding to N-terminal His6-tagged human TEAD4 (217 to 434 residues) expressed in Escherichia coli BL21-CodonPlus (DE3)-RIPL cells at 12.5 uM preincubated for 10 mins followed by CPM addition and measured after 1 hr by fluorescence assay relative to control; details: time 70.0 min
[3] = target: T1, Transcriptional enhancer factor TEF-3; experiment: Inhibition of FITC-labeled palmitate tracer binding to N-terminal His6-tagged human TEAD4 (217 to 434 residues) expressed in Escherichia coli BL21-CodonPlus (DE3)-RIPL cells preincubated for 10 mins followed by FITC-labeled palmitate tracer addition and measured after 1 hr by fluorescence assay
How it was run: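 FP competition in 25 mM HEPES, 150 mM NaCl, pH 6.5: serially diluted compound preincubated 10 min at room temperature with nonacylated hTEAD4, then FITC-palmitate tracer added (final 50 nM protein, 10 nM tracer); shaken 1 h at room temperature, FP at Ex/Em 485/535 nm. Tracer Kd from saturation binding.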

[4] = target: T1, Transcriptional enhancer factor TEF-3; experiment: Inhibition of TEAD4 in HEK293 cells assessed as reduction in ANKRD1 mRNA expression at 1 uM measured after 6 hrs by SYBR green dye based RT-PCR analysis relative to control; assay type: cell-based
How it was run: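 HEK293 cells treated with DMSO or compound for 6 h; ANKRD1 mRNA measured by RT-qPCR relative to the DMSO control.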

[5] = target: Transcriptional enhancer factor TEF-3 (Mus musculus) (UniProt Q62296); experiment: Binding affinity to nonacylated mouse TEAD4 at 0.5 mM by 1H-15N HSQC spectra analysis
Sequence of Transcriptional enhancer factor TEF-3 (Mus musculus) (Q62296 whole entry): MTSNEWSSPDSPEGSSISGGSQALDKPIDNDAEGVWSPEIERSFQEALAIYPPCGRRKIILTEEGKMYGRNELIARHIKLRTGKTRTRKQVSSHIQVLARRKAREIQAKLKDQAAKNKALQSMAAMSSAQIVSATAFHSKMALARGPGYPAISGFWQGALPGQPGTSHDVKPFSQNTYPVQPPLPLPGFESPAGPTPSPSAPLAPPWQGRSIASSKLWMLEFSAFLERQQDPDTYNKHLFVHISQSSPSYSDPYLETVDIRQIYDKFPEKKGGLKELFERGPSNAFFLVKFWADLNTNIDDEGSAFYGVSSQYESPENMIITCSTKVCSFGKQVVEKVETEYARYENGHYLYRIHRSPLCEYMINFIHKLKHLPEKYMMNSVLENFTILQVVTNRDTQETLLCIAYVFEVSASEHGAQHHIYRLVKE
How it was run: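 1H–15N HSQC of 13C/15N-labeled mTEAD4, deacylated with hydroxylamine; spectra with DMSO or compound (0.5 mM) recorded at 37 °C on a 600 MHz cryoprobe instrument in 20 mM HEPES pH 7.3, 150 mM NaCl, 1 mM DTT; spectra overlaid.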

[6] = target: T1, Transcriptional enhancer factor TEF-3; experiment: Binding affinity to nonacylated N-terminal His6-tagged human TEAD4 (217 to 434 residues) expressed in Escherichia coli BL21-CodonPlus (DE3)-RIPL cells assessed as inhibition of protein-FAM-YAP (50 to 100 residues) interaction preincubated for 10 mins followed by FAM YAP addition and measured after 1 hr by fluorescence assay
How it was run: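 FP competition in PBS pH 7.5: serially diluted compound preincubated 10 min at room temperature with TEAD4 protein, then FAM-YAP50–100 added; shaken 1 h at room temperature, FP read at Ex/Em 485/535 nm. Final FAM/protein: nonacylated hTEAD4 2 nM/5 nM; acylated hTEAD4 3 nM/15 nM. Compound stocks 10 mM in DMSO. IC50 from curve fitting.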

[7] = target: T1, Transcriptional enhancer factor TEF-3; experiment: Selectivity ratio of apparent IC50 for inhibition of CPM binding to N-terminal His6-tagged human TEAD4 (217 to 434 residues) expressed in Escherichia coli BL21-CodonPlus (DE3)-RIPL cells to IC50 for inhibition of FITC-labeled palmitate tracer binding to N-terminal His6-tagged human TEAD4 (217 to 434 residues) expressed in Escherichia coli BL21-CodonPlus (DE3)-RIPL cells
[8] = target: T1, Transcriptional enhancer factor TEF-3; experiment: Binding affinity to nonacylated N-terminal His6-tagged human TEAD4 (217 to 434 residues) expressed in Escherichia coli BL21-CodonPlus (DE3)-RIPL cells assessed as melting temperature at 80 uM after 10 mins by SYPRO orange dye-based differential scanning fluorimetry method (reference value: 41 degreeC)
[9] = target: T1, Transcriptional enhancer factor TEF-3; experiment: Binding affinity to nonacylated N-terminal His6-tagged human TEAD4 (217 to 434 residues) expressed in Escherichia coli BL21-CodonPlus (DE3)-RIPL cells at 8 equiv after 1 hr by ESI-MS spectrophotometric analysis
How it was run: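 Whole-protein ESI–MS: 1 μM hTEAD4 incubated 1 h at room temperature with 8 equiv compound in 25 mM HEPES, 150 mM NaCl, pH 6.5; centrifuged, injected via online desalting column to UPLC-MS; masses deconvoluted to detect adducts.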

Row | SMILES | IC50 ([1]; read-out: IC50(app)) [µM] | inhibition [2] [%] | IC50 [3] [µM] | other results
1 | NC(=O)c1ccc(C(Nc2ccccc2)c2oc(CO)cc(=O)c2O)cc1 (configuration not stated) | 1.5 | > 50 | 0.3 | 
2 | O=c1cc(CO)oc(CN2CCN(c3ccccn3)CC2)c1O |  | < 50 |  | IC50 ([1]; read-out: IC50): > 100 µM
3 | CC(C)C(Nc1ccccc1)c1oc(CO)cc(=O)c1O (configuration not stated) | > 100 | > 50 | 38.1 | 
4 | O=c1cc(CO)oc(C(Nc2ccccc2)C2CCCCC2)c1O (configuration not stated) | > 100 | > 50 | 22.6 | 
5 | O=c1cc(CO)oc(C(Nc2ccccc2)c2ccccc2F)c1O (configuration not stated) | 0.7 | > 50 | 0.1 | 
6 | O=c1cc(CO)oc(C(c2ccccc2)N2Cc3ccccc3C2)c1O (configuration not stated) | 13.2 | > 50 | 0.9 | 
7 | CC(C)NC(c1ccccc1)c1oc(CO)cc(=O)c1O (configuration not stated) | 16.8 | > 50 | 1.5 | 
8 | O=c1cc(CO)oc(C(Nc2ccccn2)c2ccccn2)c1O (configuration not stated) | > 100 | > 50 | 16 | 
9 | O=c1cc(CO)oc(C(NCc2ccccc2)c2ccccc2)c1O (configuration not stated) | 4 | > 50 | 0.4 | 
10 | CCOC(=O)C1CCCN(Cc2oc(CO)cc(=O)c2O)C1 (configuration not stated) |  | < 50 |  | IC50 ([1]; read-out: IC50): > 100 µM
11 | O=c1cc(CO)oc(C(Nc2ccccn2)c2ccccc2)c1O (configuration not stated) | 3.1 | > 50 | 0.3 | 
12 | O=c1cc(CO)oc(C(Nc2ccccc2)c2ccccn2)c1O (configuration not stated) | 18.9 | > 50 | 0.5 | 
13 | O=c1cc(CO)oc(C(Nc2ncccn2)c2ccccc2)c1O (configuration not stated) | > 100 | > 50 | 13.4 | 
14 | COc1c(C(Nc2ccccc2)c2ccccc2)oc(CO)cc1=O (configuration not stated) | > 100 | < 50 | 41.6 | inhibition [4]: inactive; Activity [5]: inactive; IC50 [6]: 9.5 µM; Ratio IC50 [7]: > 200; Tm [8]: 41 °C; Activity [9]: inactive
15 | Cc1ccc(C(Nc2ccccc2)c2oc(CO)cc(=O)c2O)cc1 (configuration not stated) | 1.3 | > 50 | 0.2 | 
16 | O=c1cc(CO)oc(C(Nc2ccccn2)c2ccc(Br)cc2)c1O (configuration not stated) | 3.7 | > 50 | 0.4 | Tm [8]: 39 °C
17 | O=C(O)c1cccnc1Nc1cccc(C(F)(F)F)c1 [NIFLUMIC ACID] | 41.9 |  | 5.9 | inhibition [1]: Dose-dependent effect
18 | O=c1cc(CO)oc(C(Nc2ccccc2)c2ccc(Br)cc2)c1O (configuration not stated) | 1.2 | > 50 | 0.2 | 
19 | CSCC[C@H](NCc1oc(CO)cc(=O)c1O)C(=O)O |  | < 50 |  | IC50 ([1]; read-out: IC50): > 100 µM

Row | SMILES | IC50 ([1]; read-out: IC50(app)) [µM] | inhibition [2] [%] | IC50 [3] [µM] | other results
20 | O=c1cc(CO)oc(C(Nc2nccs2)c2ccccc2)c1O (configuration not stated) | 53.4 | > 50 | 5.6 | Tm [8]: 41 °C
21 | O=C(O)c1ccccc1Nc1cccc(C(F)(F)F)c1 |  |  |  | inhibition [1]: Dose-dependent effect
22 | NC(=O)c1ccc(NC(c2ccccc2)c2oc(CO)cc(=O)c2O)cc1 (configuration not stated) | 1.7 | > 50 | 0.3 | 
23 | COc1c(C(Nc2ccccn2)c2ccccc2F)oc(CO)cc1=O (configuration not stated) | > 100 | < 50 | 49.9 | Ratio IC50 [7]: > 200
24 | Cc1ccnc(NC(c2ccccc2)c2oc(CO)cc(=O)c2O)c1 (configuration not stated) | 2.4 | > 50 | 0.3 | 
25 | CCCCCCCCCCCCCCCC(=O)O |  |  |  | inhibition [1]: Dose-dependent effect
26 | O=c1cc(CO)oc(C(Nc2ccccc2)c2ccc3ccccc3c2)c1O (configuration not stated) | 1.1 | > 50 | 0.2 | 
27 | O=c1cc(CO)oc(C(Nc2nc3ccccc3[nH]2)c2ccccc2)c1O (configuration not stated) | > 100 | > 50 | 6.4 | 
28 | NC(=O)c1ccc(NC(c2ccccn2)c2oc(CO)cc(=O)c2O)cc1 (configuration not stated) | 9.2 | > 50 | 1.1 | 
29 | O=c1cc(CO)oc(C(Nc2ccccn2)c2ccccc2F)c1O (configuration not stated) | 3.2 | > 50 | 0.3 | IC50 ([1]; read-out: IC50): 3.2 µM
30 | O=c1cc(CO)oc(C(Nc2ccccn2)c2cccnc2)c1O (configuration not stated) | > 100 | > 50 | 14.7 | 
31 | O=c1cc(CO)oc(C(Nc2ccccc2)c2ccc(F)cc2)c1O (configuration not stated) | 1.9 | > 50 | 0.3 | 
32 | O=C(CCl)c1ccccc1Nc1cccc(C(F)(F)F)c1 | 0.8 |  | 14.1 | inhibition [1]: Dose-dependent effect
33 | CC(C)c1ccc(C(Nc2ccccc2)c2oc(CO)cc(=O)c2O)cc1 (configuration not stated) | 1 | > 50 | 0.2 | 
34 | O=c1cc(CO)oc(CNc2ccccc2)c1O | > 100 | > 50 | 36.4 | 
35 | O=c1cc(CO)oc(C(Nc2cccc(F)c2)c2ccccc2)c1O (configuration not stated) | 1.5 | > 50 | 0.2 | 
36 | O=c1cc(CO)oc(C(Nc2cccc(F)c2)c2ccccn2)c1O (configuration not stated) |  | > 50 |  | IC50 ([1]; read-out: IC50): 8.7 µM
37 | O=c1cc(CO)oc(C(Nc2nccs2)c2ccc(F)cc2)c1O (configuration not stated) |  | > 50 |  | IC50 ([1]; read-out: IC50): 43.1 µM
